Measurements from ChEMBL document CHEMBL1136987, “Synthesis and evaluation of sphingosine analogues as inhibitors of sphingosine kinases” (J Med Chem, 2009).
Calls of active or inactive are those of the source. The calls are words filed in the database; no cut-off is given here.

Tests used:
[1] = molecular target: T1, Sphingosine kinase 2 (Homo sapiens) (UniProt Q9NRA0); test: Inhibition of human cloned SPHK2 expressed in CHO cells at 10 uM; format: cell-based
T1 sequence (whole entry): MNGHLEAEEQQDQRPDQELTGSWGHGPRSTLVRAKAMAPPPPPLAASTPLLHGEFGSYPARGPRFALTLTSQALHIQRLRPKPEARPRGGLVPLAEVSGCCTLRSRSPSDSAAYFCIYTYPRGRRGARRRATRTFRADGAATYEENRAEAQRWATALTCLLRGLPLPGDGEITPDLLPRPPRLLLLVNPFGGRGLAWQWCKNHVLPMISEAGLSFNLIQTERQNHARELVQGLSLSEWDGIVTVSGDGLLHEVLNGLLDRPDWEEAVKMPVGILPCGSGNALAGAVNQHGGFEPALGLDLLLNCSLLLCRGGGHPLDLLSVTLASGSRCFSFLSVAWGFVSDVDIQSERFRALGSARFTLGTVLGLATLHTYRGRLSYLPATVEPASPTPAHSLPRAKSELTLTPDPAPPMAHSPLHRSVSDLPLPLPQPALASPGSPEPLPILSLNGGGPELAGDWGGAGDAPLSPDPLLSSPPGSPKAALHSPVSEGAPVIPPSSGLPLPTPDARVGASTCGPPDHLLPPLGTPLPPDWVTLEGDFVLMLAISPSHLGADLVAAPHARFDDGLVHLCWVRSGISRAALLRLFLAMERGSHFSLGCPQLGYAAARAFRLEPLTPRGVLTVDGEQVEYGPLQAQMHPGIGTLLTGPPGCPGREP
Summary of the method: (§1)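 Enzyme source: lysates (40 µg protein) of CHO cells transiently transfected (Lipofectamine 2000) with human SPHK1 (EGFP fusion) or SPHK2 plasmid. Compound at 10 µM in sphingosine kinase buffer with sphingosine-BSA complex (1 mM stock) and cold plus γ-[32P]ATP; 30 min at 37 °C. Lipids extracted with acidified chloroform/methanol, run on TLC, phosphorimaged; triplicate lanes per tube.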

[2] = molecular target: T1, Sphingosine kinase 2 (Homo sapiens); test: Effect on human cloned SPHK2 activity expressed in CHO cells at 10 uM relative to basal level; format: cell-based; summary of the method: as §1
[3] = molecular target: T2, Sphingosine kinase 1 (Homo sapiens, UniProt Q9NYA1); test: Inhibition of EGFP-fused human SPHK1 expressed in CHO cells at 10 uM; format: cell-based; summary of the method: as §1
T2 sequence (Q9NYA1 whole entry, the tested form may be a part): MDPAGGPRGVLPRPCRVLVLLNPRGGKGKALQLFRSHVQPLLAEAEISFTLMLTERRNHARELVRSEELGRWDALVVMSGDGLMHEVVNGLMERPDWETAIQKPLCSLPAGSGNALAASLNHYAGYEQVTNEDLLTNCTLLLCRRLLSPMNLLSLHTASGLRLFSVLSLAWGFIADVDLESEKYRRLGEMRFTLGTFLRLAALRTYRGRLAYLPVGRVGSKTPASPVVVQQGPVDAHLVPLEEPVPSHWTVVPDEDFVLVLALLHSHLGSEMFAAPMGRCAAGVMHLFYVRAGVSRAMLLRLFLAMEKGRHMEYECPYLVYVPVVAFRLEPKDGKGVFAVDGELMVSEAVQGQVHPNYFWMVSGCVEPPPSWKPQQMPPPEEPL

[4] = molecular target: T2, Sphingosine kinase 1; test: Effect on EGFP-fused human SPHK1 activity expressed in CHO cells at 10 uM relative to basal level; format: cell-based; summary of the method: as §1
[5] = molecular target: Protein kinase C alpha type (Homo sapiens) (UniProt P17252); test: Inhibition of human PKCalpha at 50 uM by gel electrophoresis
Summary of the method: (§2)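 PepTag nonradioactive assay: purified human PKCα with C1 peptide, PKC activator and reaction buffer. Inhibitor at 10, 25, 50, 75 or 100 µM, preincubated 2 min, then 30 min at 30 °C with enzyme. Stopped at 95 °C for 10 min.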

[6] = tested on: U-937; test: Inhibition of TNF-alpha-induced sphingosine-1-phosphate levels in human U937 cells at 5 uM after 2 hrs by ELISA; format: functional, cell-based
Summary of the method: (§3)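 Human monocytic U937 cells, stimulated or not with TNFα, were incubated with or without inhibitor at 5 µM for 2 h. Cellular S1P was quantified by competitive S1P ELISA (sensitivity 30 nM).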

[7] = tested on: U-937; test: Inhibition of basal sphingosine-1-phosphate levels in human U937 cells at 5 uM after 2 hrs by ELISA; format: functional, cell-based; summary of the method: as §3
[8] = molecular target: T1, Sphingosine kinase 2 (Homo sapiens); test: Inhibition of human SPHK2 expressed in human U937 cells assessed as inhibition of endogenous sphingosine-1-phosphate levels at 5 uM after 2 hrs by ELISA; format: cell-based; conditions: U-937
Summary of the method: (§4)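 U937 cells transfected with huSPHK1 or huSPHK2 plasmid, then incubated with or without inhibitor at 5 µM for 2 h. Endogenous S1P was measured by competitive ELISA (sensitivity 30 nM).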

[9] = molecular target: T3, Sphingosine kinase 2 (Homo sapiens, UniProt Q9NRA0); test: Inhibition of human cloned SPHK2 expressed in CHO cells using D-erythro-sphingosine as substrate by Michaelis-Menten plot
T3 sequence (Q9NRA0 whole entry): T1 sequence (whole entry)
Summary of the method: (§5)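 Kinetics of huSPHK1 or huSPHK2 from transfected CHO lysates, with D-erythro-sphingosine as substrate, in the 32P-ATP TLC assay (30 min, 37 °C). Michaelis-Menten behaviour was used to derive Km for sphingosine and Ki for the inhibitors.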

[10] = molecular target: T2, Sphingosine kinase 1; test: Inhibition of EGFP-fused human SPHK1 expressed in CHO cells using D-erythro-sphingosine as substrate by Michaelis-Menten plot; summary of the method: as §5
[11] = molecular target: T2, Sphingosine kinase 1; test: Inhibition of human SPHK1 expressed in human U937 cells assessed as inhibition of endogenous sphingosine-1-phosphate levels at 5 uM after 2 hrs by ELISA; format: cell-based; conditions: U-937; summary of the method: as §4
[12] = molecular target: T2, Sphingosine kinase 1; test: Inhibition of EGFP-fused human SPHK1 expressed in CHO cells; format: cell-based
Summary of the method: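 SPHK1 from transfected CHO cell lysates (40 µg per tube), sphingosine-BSA and γ-[32P]ATP, 30 min at 37 °C. Compounds tested at 0, 10, 25, 50 and 100 µM. Radiolabelled S1P measured by TLC and phosphorimaging. IC50 obtained from triplicate experiments and reported as mean ± SD.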

[13] = molecular target: Protein kinase C alpha type (Homo sapiens) (UniProt P17252); test: Inhibition of human PKCalpha at 100 uM by gel electrophoresis; summary of the method: as §2
[14] = tested on: U-937; test: Antiproliferative activity against human U937 cells at 10 uM after 24 to 72 hrs by MTT assay; format: functional
Summary of the method: (§6)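 U937 or HL60 cells in RPMI 1640 with 10% FBS and 1% L-glutamine; 50 000 cells/well at 1 × 10^6 cells/mL. Compound at 10 µM, DMSO 0.5% of volume as vehicle control. Incubated 24, 48, 72 h at 37 °C, 5% CO2. MTT (4 mg/mL in RPMI) added for 2 h in dark, crystals dissolved in DMSO/glycine buffer, A570 read.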

[15] = tested on: HL-60; test: Antiproliferative activity against human HL60 cells at 10 uM after 24 to 72 hrs by MTT assay; format: functional; summary of the method: as §6

| Structure (SMILES) | inhibition [1] | Activity [2] [%] | inhibition [3] | Activity [4] [%] | Activity [5] | Activity [6] | Activity [7] | Activity [8] | Ki [9] [µM] | Ki [10] [µM] | Activity [11] | IC50 [12] [µM] | Activity [13] | Activity [14] | Activity [15] [%] |
| --- | --- | --- | --- | --- | --- | --- | --- | --- | --- | --- | --- | --- | --- | --- | --- |
| CCCCCCCCC#CC(=O)[C@@H]1COC(C)(C)N1C(=O)OC(C)(C)C | 37.2% | 62.8 | 15.2% | 84.8 |  |  |  |  |  |  |  |  |  |  |  |
| CCCCCCCCCCCCC/C=C/[C@@H](O)[C@H](CO)N(C)C [DIMETHYLSPINGOSINE] | 33% | 67 |  |  | Active | Active | Active | Active | 12.5 |  |  |  |  |  |  |
| CCCCCCCCC#C[C@@H](O)[C@@H](N)CO | inactive | 116 | 13.7% | 86.3 |  |  |  |  |  |  |  |  |  |  |  |
| CCCCC#CC(=O)[C@@H]1COC(C)(C)N1C(=O)OC(C)(C)C | inactive | 115 | 9.08% | 90.9 |  |  |  |  |  |  |  |  |  |  |  |
| CCCCCCCCCCCCCC#C[C@@H](O)[C@@H]1COC(C)(C)N1C(=O)OC(C)(C)C | inactive | 123 | inactive | 112 |  |  |  |  |  |  |  |  |  |  |  |
| CCCCCCCCCCCCCC#CC(=O)[C@@H]1COC(C)(C)N1C(=O)OC(C)(C)C | inactive | 117 | 54.7% | 45.3 |  | Active |  |  |  | 3 | Active | 3.3 | Active | 10% | 10 |
| CCCCCCCCCCCCCC#C[C@@H](O)[C@@H](N)CO | inactive | 152 | 24.4% | 75.6 |  |  |  |  |  |  |  |  |  |  |  |
| CCCCC#C[C@H](O)[C@H](CO)NC(=O)OC(C)(C)C | inactive | 111 | inactive | 117 |  |  |  |  |  |  |  |  |  |  |  |
| CCCCC#CC(=O)[C@H](CO)NC(=O)OC(C)(C)C | inactive | 117 | inactive | 106 |  |  |  |  |  |  |  |  |  |  |  |
| CCCCC#C[C@@H](O)[C@@H](N)CO | inactive | 109 | inactive | 132 |  |  |  |  |  |  |  |  |  |  |  |
| CCCCCCC(=O)[C@@H]1COC(C)(C)N1C(=O)OC(C)(C)C | inactive | 126 | 4.71% | 95.3 |  |  |  |  |  |  |  |  |  |  |  |
| CCCCCCCCC#CC(=O)[C@H](CO)NC(=O)OC(C)(C)C | inactive | 89.9 | 4.2% | 95.8 |  |  |  |  |  |  |  |  |  |  |  |
| CCCCCCCCCCCCCC#CC(=O)[C@H](CO)NC(=O)OC(C)(C)C | 54.1% | 45.9 | 56.9% | 43.1 |  | inactive | Active | Active |  | 1 | Active | 1.2 |  | Active |  |
